# Measurements reported in ChEMBL document CHEMBL4689842, “EUbOPEN Chemogenomics Library wave 1” (2021).
# Tested on: Fibroblast
# Test: Multiplex assay against human fibroblast
# Assay type: toxicity, cell-based
# Procedure, shortened: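 Values for tubulin, mitochondrial-mass and membrane-permeability phenotypes are per cents of cells with healthy nuclei. These cells were identified by CellPathfinder machine-learning gating of live cells that had been stained at seeding with Hoechst33342, BioTracker Green Microtubule Cytoskeleton Dye, MitoTracker Red and Annexin V Alexa Fluor 680 and imaged on a CQ1 microscope at 37°C and 5% CO2 after compound addition. The gating first set Hoechst high-intensity objects apart from normal cells, then split normal cells into healthy, pyknosed or fragmented nuclei, and pyknosed cells into mitotic or apoptotic.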
# [1] = 12 h, 1 µM, compound concentration 1 uM, replicate 1
# [2] = 12 h, 1 µM, compound concentration 1 uM, replicate 2
# [3] = 12 h, 10 µM, compound concentration 10 uM, replicate 1
# [4] = 12 h, 10 µM, compound concentration 10 uM, replicate 2
# [5] = 24 h, 1 µM, compound concentration 1 uM, replicate 1
# [6] = 24 h, 1 µM, compound concentration 1 uM, replicate 2
# [7] = 24 h, 10 µM, compound concentration 10 uM, replicate 1
# [8] = 24 h, 10 µM, compound concentration 10 uM, replicate 2
# [9] = 48 h, 1 µM, compound concentration 1 uM, replicate 1
# [10] = 48 h, 1 µM, compound concentration 1 uM, replicate 2
# [11] = 48 h, 10 µM, compound concentration 10 uM, replicate 1
# [12] = 48 h, 10 µM, compound concentration 10 uM, replicate 2
compound,measurement,setting,value
COc1ncc(-c2ccc3nccc(-c4ccnnc4)c3c2)cc1NS(=O)(=O)c1ccc(F)cc1F [OMIPALISIB],Population Apoptotic (%),[1],57%
same,Population Fragmented Nuclei (%),[1],21%
same,Population Healthy Nuclei (%),[1],49%
same,Population Hoechst High Intensity Objects (%),[1],12%
same,Population Membrane Permeable-Phenotype (%),[1],28%
same,Population Mitochondria Different-Phenotype (%),[1],2%
same,Population Mitotic Cells (%),[1],42%
same,Population Normal (%),[1],87%
same,Population Pyknosed Nuclei (%),[1],29%
same,Population Tubulin-Different-Phenotype (%),[1],51%
same,Total Cell Count,[1],81
same,Population Apoptotic (%),[2],50%
same,Population Fragmented Nuclei (%),[2],46%
same,Population Healthy Nuclei (%),[2],42%
same,Population Hoechst High Intensity Objects (%),[2],7%
same,Population Membrane Permeable-Phenotype (%),[2],16%
same,Population Mitochondria Different-Phenotype (%),[2],16%
same,Population Mitotic Cells (%),[2],50%
same,Population Normal (%),[2],92%
same,Population Pyknosed Nuclei (%),[2],11%
same,Population Tubulin-Different-Phenotype (%),[2],23%
same,Total Cell Count,[2],51
same,Population Apoptotic (%),[3],78%
same,Population Fragmented Nuclei (%),[3],20%
same,Population Healthy Nuclei (%),[3],38%
same,Population Hoechst High Intensity Objects (%),[3],18%
same,Population Membrane Permeable-Phenotype (%),[3],30%
same,Population Mitochondria Different-Phenotype (%),[3],6%
same,Population Mitotic Cells (%),[3],21%
same,Population Normal (%),[3],81%
same,Population Pyknosed Nuclei (%),[3],41%
same,Population Tubulin-Different-Phenotype (%),[3],73%
same,Total Cell Count,[3],96
same,Population Apoptotic (%),[4],65%
same,Population Fragmented Nuclei (%),[4],33%
same,Population Healthy Nuclei (%),[4],27%
same,Population Hoechst High Intensity Objects (%),[4],7%
same,Population Membrane Permeable-Phenotype (%),[4],11%
same,Population Mitochondria Different-Phenotype (%),[4],16%
same,Population Mitotic Cells (%),[4],34%
same,Population Normal (%),[4],92%
same,Population Pyknosed Nuclei (%),[4],39%
same,Population Tubulin-Different-Phenotype (%),[4],22%
same,Total Cell Count,[4],77
same,Population Apoptotic (%),[5],58%
same,Population Fragmented Nuclei (%),[5],30%
same,Population Healthy Nuclei (%),[5],53%
same,Population Hoechst High Intensity Objects (%),[5],10%
same,Population Membrane Permeable-Phenotype (%),[5],32%
same,Population Mitochondria Different-Phenotype (%),[5],2%
same,Population Mitotic Cells (%),[5],41%
same,Population Normal (%),[5],89%
same,Population Tubulin-Different-Phenotype (%),[5],42%
same,Total Cell Count,[5],84
same,Population Apoptotic (%),[6],33%
same,Population Fragmented Nuclei (%),[6],43%
same,Population Healthy Nuclei (%),[6],40%
same,Population Hoechst High Intensity Objects (%),[6],11%
same,Population Membrane Permeable-Phenotype (%),[6],24%
same,Population Mitochondria Different-Phenotype (%),[6],17%
same,Population Mitotic Cells (%),[6],66%
same,Population Normal (%),[6],88%
same,Population Pyknosed Nuclei (%),[6],16%
same,Population Tubulin-Different-Phenotype (%),[6],37%
same,Total Cell Count,[6],50
same,Population Apoptotic (%),[7],66%
same,Population Fragmented Nuclei (%),[7],25%
same,Population Healthy Nuclei (%),[7],49%
same,Population Hoechst High Intensity Objects (%),[7],20%
same,Population Membrane Permeable-Phenotype (%),[7],31%
same,Population Mitochondria Different-Phenotype (%),[7],11%
same,Population Mitotic Cells (%),[7],33%
same,Population Normal (%),[7],79%
same,Population Pyknosed Nuclei (%),[7],25%
same,Population Tubulin-Different-Phenotype (%),[7],80%
same,Total Cell Count,[7],89
same,Population Apoptotic (%),[8],80%
same,Population Fragmented Nuclei (%),[8],27%
same,Population Healthy Nuclei (%),[8],22%
same,Population Hoechst High Intensity Objects (%),[8],11%
same,Population Membrane Permeable-Phenotype (%),[8],35%
same,Population Mitochondria Different-Phenotype (%),[8],28%
same,Population Mitotic Cells (%),[8],20%
same,Population Normal (%),[8],88%
same,Population Pyknosed Nuclei (%),[8],49%
same,Population Tubulin-Different-Phenotype (%),[8],42%
same,Total Cell Count,[8],81
same,Population Apoptotic (%),[9],42%
same,Population Fragmented Nuclei (%),[9],40%
same,Population Healthy Nuclei (%),[9],48%
same,Population Hoechst High Intensity Objects (%),[9],16%
same,Population Membrane Permeable-Phenotype (%),[9],21%
same,Population Mitochondria Different-Phenotype (%),[9],12%
same,Population Mitotic Cells (%),[9],57%
same,Population Normal (%),[9],83%
same,Population Pyknosed Nuclei (%),[9],10%
same,Population Tubulin-Different-Phenotype (%),[9],37%
same,Total Cell Count,[9],79
same,Population Apoptotic (%),[10],0%
same,Population Fragmented Nuclei (%),[10],47%
same,Population Healthy Nuclei (%),[10],52%
same,Population Hoechst High Intensity Objects (%),[10],13%
same,Population Membrane Permeable-Phenotype (%),[10],35%
same,Population Mitochondria Different-Phenotype (%),[10],3%
same,Population Mitotic Cells (%),[10],0%
same,Population Normal (%),[10],86%
same,Population Pyknosed Nuclei (%),[10],0%
same,Population Tubulin-Different-Phenotype (%),[10],53%
same,Total Cell Count,[10],61
same,Population Apoptotic (%),[11],63%
same,Population Fragmented Nuclei (%),[11],34%
same,Population Healthy Nuclei (%),[11],50%
same,Population Hoechst High Intensity Objects (%),[11],17%
same,Population Membrane Permeable-Phenotype (%),[11],31%
same,Population Mitochondria Different-Phenotype (%),[11],14%
same,Population Mitotic Cells (%),[11],36%
same,Population Normal (%),[11],82%
same,Population Pyknosed Nuclei (%),[11],15%
same,Population Tubulin-Different-Phenotype (%),[11],82%
same,Total Cell Count,[11],85
same,Population Apoptotic (%),[12],0%
same,Population Fragmented Nuclei (%),[12],33%
same,Population Healthy Nuclei (%),[12],65%
same,Population Hoechst High Intensity Objects (%),[12],12%
same,Population Membrane Permeable-Phenotype (%),[12],20%
same,Population Mitochondria Different-Phenotype (%),[12],8%
same,Population Mitotic Cells (%),[12],100%
same,Population Normal (%),[12],87%
same,Population Pyknosed Nuclei (%),[12],1%
same,Population Tubulin-Different-Phenotype (%),[12],93%
same,Total Cell Count,[12],86
Cc1csc2c(N[C@@H](C)CN3CCN(S(=O)(=O)c4ccc(Cl)c(Cl)c4)CC3)ncnc12,Population Apoptotic (%),[1],56%
same,Population Fragmented Nuclei (%),[1],22%
same,Population Healthy Nuclei (%),[1],46%
same,Population Hoechst High Intensity Objects (%),[1],5%
same,Population Membrane Permeable-Phenotype (%),[1],33%
same,Population Mitochondria Different-Phenotype (%),[1],21%
same,Population Mitotic Cells (%),[1],43%
same,Population Normal (%),[1],94%
same,Population Pyknosed Nuclei (%),[1],31%
same,Population Tubulin-Different-Phenotype (%),[1],87%
same,Total Cell Count,[1],149
same,Population Apoptotic (%),[2],16%
same,Population Fragmented Nuclei (%),[2],5%
same,Population Healthy Nuclei (%),[2],84%
same,Population Membrane Permeable-Phenotype (%),[2],6%
same,Population Mitochondria Different-Phenotype (%),[2],33%
same,Population Mitotic Cells (%),[2],83%
same,Population Normal (%),[2],95%
same,Population Pyknosed Nuclei (%),[2],10%
same,Population Tubulin-Different-Phenotype (%),[2],47%
same,Total Cell Count,[2],48
same,Population Apoptotic (%),[3],52%
same,Population Fragmented Nuclei (%),[3],32%
same,Population Healthy Nuclei (%),[3],29%
same,Population Hoechst High Intensity Objects (%),[3],21%
same,Population Membrane Permeable-Phenotype (%),[3],23%
same,Population Mitochondria Different-Phenotype (%),[3],42%
same,Population Mitotic Cells (%),[3],47%
same,Population Normal (%),[3],78%
same,Population Pyknosed Nuclei (%),[3],38%
same,Population Tubulin-Different-Phenotype (%),[3],92%
same,Total Cell Count,[3],113
same,Population Apoptotic (%),[4],75%
same,Population Fragmented Nuclei (%),[4],12%
same,Population Healthy Nuclei (%),[4],67%
same,Population Hoechst High Intensity Objects (%),[4],4%
same,Population Membrane Permeable-Phenotype (%),[4],56%
same,Population Mitochondria Different-Phenotype (%),[4],98%
same,Population Mitotic Cells (%),[4],25%
same,Population Normal (%),[4],95%
same,Population Pyknosed Nuclei (%),[4],19%
same,Population Tubulin-Different-Phenotype (%),[4],98%
same,Total Cell Count,[4],60
same,Population Apoptotic (%),[5],59%
same,Population Fragmented Nuclei (%),[5],26%
same,Population Healthy Nuclei (%),[5],44%
same,Population Hoechst High Intensity Objects (%),[5],8%
same,Population Membrane Permeable-Phenotype (%),[5],19%
same,Population Mitochondria Different-Phenotype (%),[5],33%
same,Population Mitotic Cells (%),[5],40%
same,Population Normal (%),[5],91%
same,Population Pyknosed Nuclei (%),[5],29%
same,Population Tubulin-Different-Phenotype (%),[5],90%
same,Total Cell Count,[5],156
same,Population Apoptotic (%),[6],60%
same,Population Fragmented Nuclei (%),[6],11%
same,Population Healthy Nuclei (%),[6],73%
same,Population Hoechst High Intensity Objects (%),[6],4%
same,Population Membrane Permeable-Phenotype (%),[6],11%
same,Population Mitochondria Different-Phenotype (%),[6],25%
same,Population Normal (%),[6],95%
same,Population Pyknosed Nuclei (%),[6],14%
same,Population Tubulin-Different-Phenotype (%),[6],23%
same,Total Cell Count,[6],64
same,Population Apoptotic (%),[7],67%
same,Population Fragmented Nuclei (%),[7],36%
same,Population Healthy Nuclei (%),[7],24%
same,Population Hoechst High Intensity Objects (%),[7],23%
same,Population Membrane Permeable-Phenotype (%),[7],19%
same,Population Mitochondria Different-Phenotype (%),[7],71%
same,Population Mitotic Cells (%),[7],32%
same,Population Normal (%),[7],76%
same,Population Pyknosed Nuclei (%),[7],39%
same,Population Tubulin-Different-Phenotype (%),[7],80%
same,Total Cell Count,[7],113
same,Population Apoptotic (%),[8],80%
same,Population Fragmented Nuclei (%),[8],15%
same,Population Healthy Nuclei (%),[8],57%
same,Population Hoechst High Intensity Objects (%),[8],4%
same,Population Membrane Permeable-Phenotype (%),[8],80%
same,Population Mitochondria Different-Phenotype (%),[8],97%
same,Population Mitotic Cells (%),[8],19%
same,Population Normal (%),[8],95%
same,Population Pyknosed Nuclei (%),[8],26%
same,Population Tubulin-Different-Phenotype (%),[8],97%
same,Total Cell Count,[8],72
same,Population Apoptotic (%),[9],67%
same,Population Fragmented Nuclei (%),[9],22%
same,Population Healthy Nuclei (%),[9],53%
same,Population Hoechst High Intensity Objects (%),[9],9%
same,Population Membrane Permeable-Phenotype (%),[9],33%
same,Population Mitochondria Different-Phenotype (%),[9],17%
same,Population Mitotic Cells (%),[9],32%
same,Population Normal (%),[9],90%
same,Population Pyknosed Nuclei (%),[9],24%
same,Population Tubulin-Different-Phenotype (%),[9],96%
same,Total Cell Count,[9],155
same,Population Apoptotic (%),[10],100%
same,Population Fragmented Nuclei (%),[10],31%
same,Population Healthy Nuclei (%),[10],67%
same,Population Hoechst High Intensity Objects (%),[10],8%
same,Population Membrane Permeable-Phenotype (%),[10],9%
same,Population Mitochondria Different-Phenotype (%),[10],7%
same,Population Mitotic Cells (%),[10],0%
same,Population Normal (%),[10],91%
same,Population Pyknosed Nuclei (%),[10],0%
same,Population Tubulin-Different-Phenotype (%),[10],93%
same,Total Cell Count,[10],123
same,Population Apoptotic (%),[11],100%
same,Population Fragmented Nuclei (%),[11],33%
same,Population Healthy Nuclei (%),[11],37%
same,Population Hoechst High Intensity Objects (%),[11],40%
same,Population Membrane Permeable-Phenotype (%),[11],21%
same,Population Mitochondria Different-Phenotype (%),[11],56%
same,Population Mitotic Cells (%),[11],0%
same,Population Normal (%),[11],59%
same,Population Pyknosed Nuclei (%),[11],29%
same,Population Tubulin-Different-Phenotype (%),[11],82%
same,Total Cell Count,[11],104
same,Population Apoptotic (%),[12],57%
same,Population Fragmented Nuclei (%),[12],44%
same,Population Healthy Nuclei (%),[12],47%
same,Population Hoechst High Intensity Objects (%),[12],25%
same,Population Membrane Permeable-Phenotype (%),[12],2%
same,Population Mitochondria Different-Phenotype (%),[12],79%
same,Population Mitotic Cells (%),[12],42%
same,Population Normal (%),[12],75%
same,Population Pyknosed Nuclei (%),[12],7%
same,Population Tubulin-Different-Phenotype (%),[12],95%
same,Total Cell Count,[12],120
